Test results: ChEMBL document CHEMBL1123260 (J Med Chem, 1986)
“And” between values parts separate entries of the source, which are not always exact repeats. Identical values can stand only once.

Tests used:
[1] = tested on: Canis familiaris; test: (§1) Percent change in mean arterial blood pressure (MABP) before beta-blockade in anesthetized dogs at 0.11 mg/kg; assay type: functional, Canis lupus familiaris
Procedure, shortened: (§2)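 Anesthetized dogs: 30 min control recording before dosing. Drug dissolved in 0.9% saline or dilute HCl or NaOH (0.1 or 1.0 N), then made to volume with saline. Given iv (0.1 mL/kg over 1 min), cumulative doses at half-log intervals, 10–30 min between doses to reach steady state. One compound per animal. Inotropy taken as change in LV dP/dtmax from preceding baseline. Values are mean ± SEM or the mean of two experiments.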

[2] = tested on: Canis familiaris; test: (§3) Percent change in mean arterial blood pressure (MABP) before beta-blockade in anesthetized dogs at 0.03 mg/kg; assay type: functional, Canis lupus familiaris; procedure, shortened: as §2
[3] = tested on: Canis familiaris; test: Percent change in forelimb vascular resistance (FVR)in anesthetized dogs after beta-blockade at 0.01 mg/kg; assay type: functional, Canis lupus familiaris
Procedure, shortened: (§4)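 Anesthetized dogs given β-adrenoceptor blockade (nadolol, 1 mg/kg iv) before the test agent. Drug dissolved in saline or dilute HCl/NaOH and given iv as cumulative 1-min doses, 10–30 min apart. Forelimb vascular resistance recorded as percent change from control. Values are mean ± SEM (n = 4-5) or the mean of two determinations, with significance set at p < 0.05.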

[4] = tested on: Canis familiaris; test: (§5) Percent change in forelimb vascular resistance (FVR) after beta-blockade in anesthetized dogs 0.03 mg/kg; assay type: functional, Canis lupus familiaris; procedure, shortened: as §4
[5] = tested on: Canis familiaris; test: (§6) Percent change in heart rate (HR) before beta-blockade in anesthetized dogs at 0.03 mg/kg; assay type: functional, Canis lupus familiaris; procedure, shortened: as §2
[6] = tested on: Canis familiaris; test: (§7) Percent change in forelimb vascular resistance (FVR) after beta-blockade in anesthetized dogs 0.11 mg/kg; assay type: functional, Canis lupus familiaris; procedure, shortened: as §4
[7] = tested on: Canis familiaris; test: (§8) Percent change in heart rate (HR) before beta-blockade in anesthetized dogs at 0.01 mg/kg; assay type: functional, Canis lupus familiaris; procedure, shortened: as §2
[8] = tested on: Canis familiaris; test: (§9) Percent change in total peripheral resistance (TPR) before beta-blockade in anesthetized dogs at 0.03 mg/kg; assay type: functional, Canis lupus familiaris; procedure, shortened: as §2
[9] = tested on: Canis familiaris; test: Percent change in total peripheral resistance (TPR) before beta-blockade in anesthetized dogs at 0.11 mg/kg; assay type: functional, Canis lupus familiaris; procedure, shortened: as §2
[10] = tested on: Canis familiaris; test: (§10) Percent change in myocardial contractility (LV dp/dt) before beta-blockade in anesthetized dogs at 0.01 mg/kg; assay type: functional, Canis lupus familiaris, Myocardium; procedure, shortened: as §2
[11] = tested on: Canis familiaris; test: as §8; assay type: functional, Canis lupus familiaris; procedure, shortened: as §2; remark: listed apart in the source
[12] = tested on: Canis familiaris; test: as §6; assay type: functional, Canis lupus familiaris; procedure, shortened: as §2; remark: listed apart in the source
[13] = tested on: Canis familiaris; test: (§11) Percent change in mean arterial blood pressure (MABP) before beta-blockade in anesthetized dogs at 0.01 mg/kg; assay type: functional, Canis lupus familiaris; procedure, shortened: as §2
[14] = molecular target: Phosphodiesterase 3 (Homo sapiens, UniProt Q14432+Q13370); test: Inhibition of cardiac PDE 3 (phosphodiesterase III); assay type: protein assay, Canis lupus familiaris
[15] = tested on: Canis familiaris; test: as §7; assay type: functional, Canis lupus familiaris; procedure, shortened: as §4; remark: listed apart in the source
[16] = tested on: Canis familiaris; test: Percent change in myocardial contractility (LV dp/dt) before beta-blockade in anesthetized dogs at 0.11 mg/kg; assay type: functional, Canis lupus familiaris, Myocardium; procedure, shortened: as §2
[17] = tested on: Canis familiaris; test: as §5; assay type: functional, Canis lupus familiaris; procedure, shortened: as §4; remark: listed apart in the source
[18] = tested on: Canis familiaris; test: Percent change in forelimb vascular resistance (FVR) after beta-blockade in anesthetized dogs 0.01 mg/kg; assay type: functional, Canis lupus familiaris; procedure, shortened: as §4
[19] = tested on: Canis familiaris; test: Percent change in total peripheral resistance (TPR) before beta-blockade in anaesthetized dogs at 0.11 mg/kg; assay type: functional, Canis lupus familiaris; procedure, shortened: as §2
[20] = tested on: Canis familiaris; test: as §11; assay type: functional, Canis lupus familiaris; procedure, shortened: as §2; remark: listed apart in the source
[21] = tested on: Canis familiaris; test: (§12) Percent change in heart rate (HR) before beta-blockade in anesthetized dogs at 0.11 mg/kg; assay type: functional, Canis lupus familiaris; procedure, shortened: as §2
[22] = tested on: Canis familiaris; test: as §1; assay type: functional, Canis lupus familiaris; procedure, shortened: as §2; remark: listed apart in the source
[23] = tested on: Canis familiaris; test: Positive inotropic effects in anesthetized dogs; assay type: functional; details: Canis lupus familiaris; procedure, shortened: as §2
[24] = tested on: Canis familiaris; test: (§13) Percent change in total peripheral resistance (TPR) before beta-blockade in anesthetized dogs at 0.01 mg/kg; assay type: functional, Canis lupus familiaris; procedure, shortened: as §2
[25] = tested on: Canis familiaris; test: as §10; assay type: functional, Canis lupus familiaris, Myocardium; procedure, shortened: as §2; remark: listed apart in the source
[26] = tested on: Canis familiaris; test: as §9; assay type: functional, Canis lupus familiaris; procedure, shortened: as §2; remark: listed apart in the source
[27] = tested on: Canis familiaris; test: as §3; assay type: functional, Canis lupus familiaris; procedure, shortened: as §2; remark: listed apart in the source
[28] = tested on: Canis familiaris; test: as §13; assay type: functional, Canis lupus familiaris; procedure, shortened: as §2; remark: listed apart in the source
[29] = tested on: Canis familiaris; test: as §12; assay type: functional, Canis lupus familiaris; procedure, shortened: as §2; remark: listed apart in the source
[30] = tested on: Canis familiaris; test: Cardiovascular effects in anesthetized dogs; assay type: functional; details: Canis lupus familiaris; procedure, shortened: as §2
[31] = tested on: Canis familiaris; test: Effective dose in anesthetized dogs; assay type: functional; details: Canis lupus familiaris; procedure, shortened: as §2
[32] = tested on: Canis familiaris; test: Percent change in myocardial contractility (LV dp/dt) before beta-blockade in anesthetized dogs at 0.03 mg/kg; assay type: functional, Canis lupus familiaris, Myocardium; procedure, shortened: as §2

`O=C1CC2Cc3cc(-n4ccnc4)ccc3C2=NN1` (stereo not drawn) was tested, and the “Change in MABP” value [1] was -18%, the “Change in MABP” value [2] was -3% and the “Change in FVR” value [3] was -1.5%. The “Change in FVR” value [4] was -22.5%, the “Change in heart rate” value [5] was 4% and the “Change in FVR” value [6] was -31%. The “Change in heart rate” value [7] was 3%, the “Change in TPR” value [8] was -22.5% and the “Change in TPR” value [9] was -39%. For the same compound, the “Change in LV dp/dt” value [10] was 11%, the “Change in heart rate” value [11] was 0% and the “Change in heart rate” value [12] was 2%. The “Change in MABP” value [13] was -2%, the IC50 [14] was 1800 nM and the “Change in FVR” value [15] was -34.5%. For the same compound, the “Change in LV dp/dt” value [16] was 106% and 57%, the “Change in FVR” value [17] was -1.5% and the “Change in FVR” value [18] was -7.5%. The “Change in TPR” value [19] was -33.5%, the “Change in MABP” value [20] was 0% and the “Change in heart rate” value [21] was 12%. The “Change in MABP” value [22] was -18%, the ED50 [23] was 0.023 mg/kg and the “Change in TPR” value [24] was -8.5%. For the same compound, the “Change in LV dp/dt” value [25] was 18%, the “Change in TPR” value [26] was -23% and the “Change in MABP” value [27] was -7%. The “Change in TPR” value [28] was -12% and the “Change in heart rate” value [29] was 5%.
In the case of `CCC(=O)Nc1ccc2c(c1)CC1CC(=O)NN=C21` (stereo not drawn), the ED50 [30] was 0.0104 mg/kg.
`Oc1cc2c(nn1)-c1ccc(-n3ccnc3)cc1C2` showed an IC50 [14] of 1600 nM.
Work on `CN1N=C2c3ccc(-n4ccnc4)cc3CC2CC1=O` (stereo not drawn) yielded an ED50 [31] of 1 mg/kg.
`CC1CC(O)=NN=C1c1ccc(-n2ccnc2)cc1` (stereo not drawn) [CI-930] was tested, and the “Change in MABP” value [2] was -5%, the “Change in heart rate” value [5] was 11% and the “Change in LV dp/dt” value [32] was 76% and 47%. The “Change in heart rate” value [12] was 7%, the ED50 [23] was 0.013 mg/kg and the “Change in MABP” value [27] was -7.5%.
